From ChEMBL document CHEMBL1150832, “Phenylnaphthalene compounds from the subterranean part of Vitex rotundifolia and their antibacterial activity against methicillin-resistant Staphylococcus aureus” (2001)
Values after ≈ are worked out from the molar mass of the structure shown. Active and inactive are the calls of the source. No cut-off for these calls is given here.

Key:
[1] = test system: Staphylococcus aureus; assay: Antimicrobial activity against methicillin-sensitive Staphylococcus aureus ATCC 6538 at 100 ug after 20 hrs by agar plate diffusion assay; assay type: functional, organism-based
Outline: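 Agar disk diffusion. Cells were grown on Mueller-Hinton agar at 37 °C for 24 h, resuspended in Mueller-Hinton broth to 108 CFU/mL and incubated again. They were then diluted to 105 CFU/mL and used to inoculate Mueller-Hinton agar plates. 6 mm disks loaded with 100 µg compound were placed on the plates and incubated 20 h at 37 °C. Inhibition zones >10 mm were scored positive.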

[2] = test system: Staphylococcus aureus; assay: Antimicrobial activity against methicillin-resistant Staphylococcus aureus 0001 at 100 ug after 20 hrs by agar plate diffusion assay; assay type: functional, organism-based
Outline: (§1)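 Disk diffusion against MRSA clinical isolates from Tokushima University Hospital. Cells were grown on Mueller-Hinton agar at 37 °C for 24 h, resuspended in Mueller-Hinton broth, and diluted to 10^5 CFU/mL to seed Mueller-Hinton agar plates. 6 mm disks loaded with 100 µg compound were incubated 20 h at 37 °C. Inhibition zones over 10 mm in diameter were scored positive.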

[3] = test system: Staphylococcus aureus; assay: Antimicrobial activity against methicillin-resistant Staphylococcus aureus 0002 at 100 ug after 20 hrs by agar plate diffusion assay; assay type: functional, organism-based; outline: as §1
[4] = test system: Staphylococcus aureus; assay: Antimicrobial activity against methicillin-resistant Staphylococcus aureus 0003 at 100 ug after 20 hrs by agar plate diffusion assay; assay type: functional, organism-based; outline: as §1
[5] = test system: Staphylococcus aureus; assay: Antimicrobial activity against methicillin-resistant Staphylococcus aureus 0004 at 100 ug after 20 hrs by agar plate diffusion assay; assay type: functional, organism-based; outline: as §1
[6] = test system: Staphylococcus aureus; assay: Antimicrobial activity against methicillin-resistant Staphylococcus aureus 0005 at 100 ug after 20 hrs by agar plate diffusion assay; assay type: functional, organism-based; outline: as §1
[7] = test system: Staphylococcus aureus; assay: Antimicrobial activity against methicillin-resistant Staphylococcus aureus 0006 at 100 ug after 20 hrs by agar plate diffusion assay; assay type: functional, organism-based; outline: as §1
[8] = test system: Staphylococcus aureus; assay: Antimicrobial activity against methicillin-resistant Staphylococcus aureus 0007 at 100 ug after 20 hrs by agar plate diffusion assay; assay type: functional, organism-based; outline: as §1
[9] = test system: Staphylococcus aureus; assay: Antimicrobial activity against methicillin-resistant Staphylococcus aureus 0008 at 100 ug after 20 hrs by agar plate diffusion assay; assay type: functional, organism-based; outline: as §1
[10] = test system: Staphylococcus aureus; assay: Antimicrobial activity against methicillin-resistant Staphylococcus aureus 0009 at 100 ug after 20 hrs by agar plate diffusion assay; assay type: functional, organism-based; outline: as §1
[11] = test system: Staphylococcus aureus; assay: Antimicrobial activity against methicillin-resistant Staphylococcus aureus 0012 at 100 ug after 20 hrs by agar plate diffusion assay; assay type: functional, organism-based; outline: as §1
[12] = test system: Staphylococcus aureus; assay: Antimicrobial activity against methicillin-resistant Staphylococcus aureus 0013 at 100 ug after 20 hrs by agar plate diffusion assay; assay type: functional, organism-based; outline: as §1
[13] = test system: Staphylococcus aureus; assay: Antimicrobial activity against methicillin-resistant Staphylococcus aureus 0016 at 100 ug after 20 hrs by agar plate diffusion assay; assay type: functional, organism-based; outline: as §1
[14] = test system: Staphylococcus aureus; assay: Antimicrobial activity against methicillin-resistant Staphylococcus aureus 0017 at 100 ug after 20 hrs by agar plate diffusion assay; assay type: functional, organism-based; outline: as §1
[15] = test system: Staphylococcus aureus; assay: Antimicrobial activity against methicillin-resistant Staphylococcus aureus 0018 at 100 ug after 20 hrs by agar plate diffusion assay; assay type: functional, organism-based; outline: as §1
[16] = test system: Staphylococcus aureus; assay: Antimicrobial activity against methicillin-resistant Staphylococcus aureus 0019 at 100 ug after 20 hrs by agar plate diffusion assay; assay type: functional, organism-based; outline: as §1
[17] = test system: Staphylococcus aureus; assay: Antimicrobial activity against methicillin-resistant Staphylococcus aureus 0020 at 100 ug after 20 hrs by agar plate diffusion assay; assay type: functional, organism-based; outline: as §1
[18] = test system: Staphylococcus aureus; assay: Antimicrobial activity against methicillin-resistant Staphylococcus aureus 0021 at 100 ug after 20 hrs by agar plate diffusion assay; assay type: functional, organism-based; outline: as §1
[19] = test system: Staphylococcus aureus; assay: Antimicrobial activity against methicillin-resistant Staphylococcus aureus 0022 at 100 ug after 20 hrs by agar plate diffusion assay; assay type: functional, organism-based; outline: as §1
[20] = test system: Staphylococcus aureus; assay: Antimicrobial activity against methicillin-resistant Staphylococcus aureus 0001 after 20 hrs by serial twofold dilution method; assay type: functional; settings: Staphylococcus aureus, 0001, 20 h
Outline: (§2)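 Agar dilution MIC on Mueller-Hinton agar, following the Japanese Society for Antimicrobial Chemotherapy (1981) method. MRSA clinical isolates from Tokushima University Hospital were grown on Mueller-Hinton agar at 37 °C for 24 h, then resuspended in Mueller-Hinton broth. Suspensions of 1 × 10^6 CFU/mL were spotted with a replicating device. Plates were read after 20 h at 37 °C.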

[21] = test system: Staphylococcus aureus; assay: Antimicrobial activity against methicillin-resistant Staphylococcus aureus 0002 after 20 hrs by serial twofold dilution method; assay type: functional; settings: Staphylococcus aureus, 0002, 20 h; outline: as §2
[22] = test system: Staphylococcus aureus; assay: Antimicrobial activity against methicillin-resistant Staphylococcus aureus 0003 after 20 hrs by serial twofold dilution method; assay type: functional; settings: Staphylococcus aureus, 0003, 20 h; outline: as §2
[23] = test system: Staphylococcus aureus; assay: Antimicrobial activity against methicillin-resistant Staphylococcus aureus 0004 after 20 hrs by serial twofold dilution method; assay type: functional; settings: Staphylococcus aureus, 0004, 20 h; outline: as §2
[24] = test system: Staphylococcus aureus; assay: Antimicrobial activity against methicillin-resistant Staphylococcus aureus 0005 after 20 hrs by serial twofold dilution method; assay type: functional; settings: Staphylococcus aureus, 0005, 20 h; outline: as §2
[25] = test system: Staphylococcus aureus; assay: Antimicrobial activity against methicillin-resistant Staphylococcus aureus 0006 after 20 hrs by serial twofold dilution method; assay type: functional; settings: Staphylococcus aureus, 0006, 20 h; outline: as §2
[26] = test system: Staphylococcus aureus; assay: Antimicrobial activity against methicillin-resistant Staphylococcus aureus 0007 after 20 hrs by serial twofold dilution method; assay type: functional; settings: Staphylococcus aureus, 0007, 20 h; outline: as §2
[27] = test system: Staphylococcus aureus; assay: Antimicrobial activity against methicillin-resistant Staphylococcus aureus 0008 after 20 hrs by serial twofold dilution method; assay type: functional; settings: Staphylococcus aureus, 0008, 20 h; outline: as §2
[28] = test system: Staphylococcus aureus; assay: Antimicrobial activity against methicillin-resistant Staphylococcus aureus 0009 after 20 hrs by serial twofold dilution method; assay type: functional; settings: Staphylococcus aureus, 0009, 20 h; outline: as §2
[29] = test system: Staphylococcus aureus; assay: Antimicrobial activity against methicillin-resistant Staphylococcus aureus 0012 after 20 hrs by serial twofold dilution method; assay type: functional; settings: Staphylococcus aureus, 0012, 20 h; outline: as §2
[30] = test system: Staphylococcus aureus; assay: Antimicrobial activity against methicillin-resistant Staphylococcus aureus 0013 after 20 hrs by serial twofold dilution method; assay type: functional; settings: Staphylococcus aureus, 0013, 20 h; outline: as §2
[31] = test system: Staphylococcus aureus; assay: Antimicrobial activity against methicillin-resistant Staphylococcus aureus 0016 after 20 hrs by serial twofold dilution method; assay type: functional; settings: Staphylococcus aureus, 0016, 20 h; outline: as §2
[32] = test system: Staphylococcus aureus; assay: Antimicrobial activity against methicillin-resistant Staphylococcus aureus 0017 after 20 hrs by serial twofold dilution method; assay type: functional; settings: Staphylococcus aureus, 0017, 20 h; outline: as §2
[33] = test system: Staphylococcus aureus; assay: Antimicrobial activity against methicillin-resistant Staphylococcus aureus 0018 after 20 hrs by serial twofold dilution method; assay type: functional; settings: Staphylococcus aureus, 0018, 20 h; outline: as §2
[34] = test system: Staphylococcus aureus; assay: Antimicrobial activity against methicillin-resistant Staphylococcus aureus 0019 after 20 hrs by serial twofold dilution method; assay type: functional; settings: Staphylococcus aureus, 0019, 20 h; outline: as §2
[35] = test system: Staphylococcus aureus; assay: Antimicrobial activity against methicillin-resistant Staphylococcus aureus 0020 after 20 hrs by serial twofold dilution method; assay type: functional; settings: Staphylococcus aureus, 0020, 20 h; outline: as §2
[36] = test system: Staphylococcus aureus; assay: Antimicrobial activity against methicillin-resistant Staphylococcus aureus 0021 after 20 hrs by serial twofold dilution method; assay type: functional; settings: Staphylococcus aureus, 0021, 20 h; outline: as §2
[37] = test system: Staphylococcus aureus; assay: Antimicrobial activity against methicillin-resistant Staphylococcus aureus 0022 after 20 hrs by serial twofold dilution method; assay type: functional; settings: Staphylococcus aureus, 0022, 20 h; outline: as §2

COc1ccc(-c2cc(C=O)cc3ccc(O)c(OC)c23)cc1OC
Activity [1]: inactive

COc1cc(-c2c3c(cc4cc(OC)c(O)cc24)C(=O)OC3)ccc1O [DETETRAHYDROCONIDENDRIN]
Activity [1]: inactive
Activity [2]: Active
Activity [3]: Active
Activity [4]: Active
Activity [5]: Active
Activity [6]: Active
Activity [7]: Active
Activity [8]: Active
Activity [9]: Active
Activity [10]: Active
Activity [11]: Active
Activity [12]: Active
Activity [13]: Active
Activity [14]: Active
Activity [15]: Active
Activity [16]: Active
Activity [17]: Active
Activity [18]: Active
Activity [19]: Active
MIC [20]: > 64 µg/mL
MIC [21]: 8 µg/mL (≈ 22.7 µM)
MIC [22]: 8 µg/mL (≈ 22.7 µM)
MIC [23]: > 64 µg/mL
MIC [24]: 8 µg/mL (≈ 22.7 µM)
MIC [25]: 8 µg/mL (≈ 22.7 µM)
MIC [26]: 16 µg/mL (≈ 45.4 µM)
MIC [27]: 8 µg/mL (≈ 22.7 µM)
MIC [28]: > 64 µg/mL
MIC [29]: > 64 µg/mL
MIC [30]: > 64 µg/mL
MIC [31]: 16 µg/mL (≈ 45.4 µM)
MIC [32]: > 64 µg/mL
MIC [33]: > 64 µg/mL
MIC [34]: > 64 µg/mL
MIC [35]: 4 µg/mL (≈ 11.4 µM)
MIC [36]: > 64 µg/mL
MIC [37]: > 64 µg/mL

COc1cc2c(cc1OC)C(O)c1c(C=O)cc3ccc(O)c(OC)c3c1-2 (stereo unspecified) [VITROFOLAL C]
Activity [1]: inactive
Activity [2]: Active
Activity [3]: Active
Activity [4]: Active
Activity [5]: Active
Activity [6]: Active
Activity [7]: Active
Activity [8]: Active
Activity [9]: Active
Activity [10]: Active
Activity [11]: Active
Activity [12]: Active
Activity [13]: Active
Activity [14]: Active
Activity [15]: Active
Activity [16]: Active
Activity [17]: Active
Activity [18]: Active
Activity [19]: Active
MIC [20]: > 64 µg/mL
MIC [21]: 64 µg/mL (≈ 175 µM)
MIC [22]: > 64 µg/mL
MIC [23]: > 64 µg/mL
MIC [24]: 64 µg/mL (≈ 175 µM)
MIC [25]: 64 µg/mL (≈ 175 µM)
MIC [26]: 64 µg/mL (≈ 175 µM)
MIC [27]: 64 µg/mL (≈ 175 µM)
MIC [28]: > 64 µg/mL
MIC [29]: > 64 µg/mL
MIC [30]: > 64 µg/mL
MIC [31]: 64 µg/mL (≈ 175 µM)
MIC [32]: > 64 µg/mL
MIC [33]: > 64 µg/mL
MIC [34]: > 64 µg/mL
MIC [35]: 64 µg/mL (≈ 175 µM)
MIC [36]: > 64 µg/mL
MIC [37]: > 64 µg/mL

COc1cc2c(cc1OC)-c1c(c(C=O)cc3ccc(O)c(OC)c13)C2=O [VITROFOLAL D]
Activity [1]: inactive
Activity [2]: Active
Activity [3]: Active
Activity [4]: Active
Activity [5]: Active
Activity [6]: Active
Activity [7]: Active
Activity [8]: Active
Activity [9]: Active
Activity [10]: Active
Activity [11]: Active
Activity [12]: Active
Activity [13]: Active
Activity [14]: Active
Activity [15]: Active
Activity [16]: Active
Activity [17]: Active
Activity [18]: Active
Activity [19]: Active
MIC [20]: > 64 µg/mL
MIC [21]: 16 µg/mL (≈ 43.9 µM)
MIC [22]: 32 µg/mL (≈ 87.8 µM)
MIC [23]: > 64 µg/mL
MIC [24]: 16 µg/mL (≈ 43.9 µM)
MIC [25]: 16 µg/mL (≈ 43.9 µM)
MIC [26]: 16 µg/mL (≈ 43.9 µM)
MIC [27]: 16 µg/mL (≈ 43.9 µM)
MIC [28]: > 64 µg/mL
MIC [29]: > 64 µg/mL
MIC [30]: > 64 µg/mL
MIC [31]: 16 µg/mL (≈ 43.9 µM)
MIC [32]: > 64 µg/mL
MIC [33]: > 64 µg/mL
MIC [34]: > 64 µg/mL
MIC [35]: 16 µg/mL (≈ 43.9 µM)
MIC [36]: > 64 µg/mL
MIC [37]: > 64 µg/mL

COc1cc(-c2cc(C=O)cc3cc(OC)c(O)cc23)ccc1O [VITROFOLAL E]
Activity [1]: inactive
MIC [20]: > 64 µg/mL
MIC [21]: > 64 µg/mL
MIC [22]: > 64 µg/mL
MIC [23]: > 64 µg/mL
MIC [24]: > 64 µg/mL
MIC [25]: > 64 µg/mL
MIC [26]: > 64 µg/mL
MIC [27]: > 64 µg/mL
MIC [28]: > 64 µg/mL
MIC [29]: > 64 µg/mL
MIC [30]: > 64 µg/mL
MIC [31]: > 64 µg/mL
MIC [32]: > 64 µg/mL
MIC [33]: > 64 µg/mL
MIC [34]: > 64 µg/mL
MIC [35]: 64 µg/mL (≈ 197 µM)
MIC [36]: > 64 µg/mL
MIC [37]: > 64 µg/mL
